Screens from PubChem BioAssay.
Only some compounds are listed: those with a hit (about 1.5% of all), similar ones and a draw of the others.
CXCR6 block – CXCR6 receptor inhibitors, primary screen, cell-based, beta-arrestin, luminescence, CHO-K1 PathHunter, 1536-well | actives 0.36% (n = 360,000) | inhibition, % at 20 µM; in the data active = inhibition above about 34%, passing the limit was not always enough;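 also: antagonist mode with CXCL16 agonist at 10 nM final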
CCR6 antag – CCR6 receptor antagonists, primary screen, cell-based, CHO-K1, luminescence, beta-arrestin, uHTS. C-C chemokine receptor type 6 (Homo sapiens), P51684. CHO-K1 CCR6 PathHunter beta-arrestin, CCL20-stimulated. inhibition, % at 20 µM. actives 0.49% (n = 340,000);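 active = compounds whose inhibition of the agonist-driven luminescence signal at 20 µM reaches about 50%, limit read from the data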;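 also: cells stimulated with CCL20 at 14 nM final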
Target sequence (P51684 whole entry, looked up): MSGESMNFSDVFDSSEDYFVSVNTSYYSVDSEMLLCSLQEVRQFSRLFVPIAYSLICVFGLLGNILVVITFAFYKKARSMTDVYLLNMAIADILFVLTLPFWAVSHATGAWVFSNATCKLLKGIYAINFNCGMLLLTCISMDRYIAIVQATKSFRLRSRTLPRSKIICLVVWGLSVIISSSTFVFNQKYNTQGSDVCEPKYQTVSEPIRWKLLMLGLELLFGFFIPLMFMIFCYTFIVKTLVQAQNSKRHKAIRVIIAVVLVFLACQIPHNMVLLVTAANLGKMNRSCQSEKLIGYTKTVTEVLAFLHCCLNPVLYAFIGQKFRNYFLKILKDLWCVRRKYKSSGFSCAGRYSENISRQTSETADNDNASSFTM
EBI2 block – EBI2 receptor antagonists, beta-arrestin recruitment, primary screen, cell-based, luminescence, 7a,25-OHC stimulation, uHTS. 7a,25-OHC stimulated. inhibition, % at 5 µM. actives 0.81% (n = 360,000); in the data active = inhibition above about 38%;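 also: enzyme fragment complementation signal reports receptor beta-arrestin coupling in cells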
APJ antagonist – antagonists of human apelin receptor APJ, primary screen, CHO-K1 cells, beta-arrestin complementation, luminescence; P35414; inhibition, % at 20 µM; actives 0.32% (n = 330,000); AID 2521, 2010;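 active = inhibition above about 40% at 20 µM, limit read from the data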;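 also: cells challenged with 10 nM apelin-13 agonist together with compound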
APJ agonist – agonists of human apelin receptor APJ, primary screen, CHO-K1 cells, PathHunter beta-arrestin, luminescence; 0% DMSO wells, 100% apelin; activation, % at 20 µM; actives 0.11% (n = 330,000); AID 2520, 2010;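 active = activation more than six SD over the plate average, tested at 20 µM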
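Test system: CHO-K1 APJ beta-arrestin complementation cell line | Compound: Single test compound dose, 20 µM final, 1% DMSO | Incubation: Compound 90 min 25 °C, reagent 1 h | Measured by: beta-gal luminescence | Read-out basis: APJ–arrestin association signal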
APJ antag confirm – APJ antagonists blocking beta-arrestin recruitment, confirmation, cell-based, luminescence, single concentration, uHTS hits | antagonist mode | AID 2766, 2010 | actives 66% (n = 950) | inhibition, % at 20 µM | shares compounds with APJ antagonist; in the data active = inhibition above about 50%
Numbers stand for hits; – = inactive; · = no result given.

SMILES	CXCR6 block	CCR6 antag	EBI2 block	APJ antagonist	APJ agonist	APJ antag confirm
COc1cc(/C=C/c2sc3ccccc3[n+]2CCCS(=O)(=O)[O-])ccc1O	51	55	–	51	–	100
Cc1ccc(-c2csc3nc(C)n(-n4c(C)ccc4C)c(=O)c23)o1	–	–	–	48	–	–
COc1cccc(COC(=O)CSCC(=O)Nc2ccc(C)cc2)c1OC	–	·	–	·	·	·
CCCNc1c(N)c(=O)oc2ccccc12	–	–	–	56	–	–
CCN(CC)c1ccc(/C=C2\SC(=O)N(C(C)C)C2=O)o1	–	–	56	53	–	–
CNC(=O)C[C@H]1C(=O)N(CCc2ccccc2)C[C@@H]1Cc1ccccc1	–	·	–	·	·	·
CCOC(=O)N1CCN(C(=O)c2ccc(CS(=O)c3cccc(C)c3)o2)CC1 (stereo not given)	–	·	–	·	·	·
Cc1cc(C)c2nc3sc(C(=O)N4CCOCC4)c(N)c3cc2c1	–	–	–	44	–	–
O=C(CN1C(=O)C2CC=CCC2C1=O)OCC(=O)c1ccc(Cl)c([N+](=O)[O-])c1 (stereo not given)	58	79	–	79	–	149
O=C(Nc1ccccc1N1CCN(C(=O)c2ccccc2)CC1)c1ccccc1Cl	–	–	–	80	–	–
CCN(CC)S(=O)(=O)c1ccc2oc(SCC(=O)Nc3cc(C)on3)nc2c1	–	·	–	42.8	–	52.9
Cc1ccc(S(=O)(=O)Nc2ccccc2-c2ccccc2NS(=O)(=O)c2ccc(C)cc2)cc1	–	–	–	–	–	·
COc1cc(NS(=O)(=O)c2ccc(C)cc2)c2ncccc2c1	–	–	75	72	–	63
CCSc1nc2ccccc2n1C(=O)/C=C/c1ccc(OC)c(OC)c1	–	–	–	–	–	·
C=CC[C@@H](CC(=O)N(CCO)Cc1ccccc1)C(=O)NC[C@@H](OC(=O)[C@@H](CC=C)Cc1ccc(F)cc1)c1ccccc1	–	–	–	–	–	·
O=C(Nc1ccc(F)cc1)C(CCc1ccccc1)N1CCN(Cc2c(F)cccc2Cl)CC1 (stereo not given)	·	·	–	·	·	·
O=C(NC(=S)Nc1cccnc1)c1ccccc1	–	–	–	–	–	·
CCCOc1ccc(C(=O)NNC(=S)NC(=O)CC)cc1	48	78	–	54	–	94
CCc1nc2c(OCc3ccc(Cl)cc3)cccn2c1N(C)C(=O)c1ccncc1	–	·	–	·	·	·
O=Cc1c[nH]c2ccc(S(=O)(=O)N3CCCCC3)cc12	–	·	–	·	·	·
Cc1ccc2[nH]c(C(=O)N3CCCCC3)cc2c1	–	–	–	–	–	·
Cc1cc(C)c(NC(=O)C2C(=O)Nc3ccccc3C(=O)N2C(C)(C)C)c(C)c1 (stereo not given)	·	·	–	·	·	·
c1ccc(CNc2nc(-c3ccccc3)nc3ccccc23)cc1	–	–	–	–	–	·
COc1ccc(Cn2nnnc2C(c2cc(OC)ccc2OC)N2CCC(C(N)=O)CC2)cc1 (stereo not given)	–	–	–	43	–	–
COc1ccc(C(=O)/C=C/C(=O)N(Cc2ccccc2OC)C(C(=O)NC2CCCCC2)c2ccncc2)c(O)c1 (stereo not given)	–	–	–	–	–	·
SMILES	CXCR6 block	CCR6 antag	EBI2 block	APJ antagonist	APJ agonist	APJ antag confirm
CCC[C@@H](CN1CCC[C@H]1CN1C(N)=NC[C@H]1CC(C)C)N1C[C@@H](Cc2ccccc2)N(CCc2ccc(Cl)c(Cl)c2)C1=N	–	–	–	41.6	–	56.6
CCOC(=O)C1CCN(c2nc(C)nc3c2oc2ccccc23)CC1	–	–	–	45	–	–
CC(=O)Nc1cc(C(=O)OCC(=O)c2ccc(Cl)cc2Cl)ccc1C	–	–	–	52	–	–
CCOC(=O)c1c(NC(=O)C2C3C=CC(C3)C2C(=O)O)sc2c1CCC(C)C2 (stereo not given)	–	–	–	–	–	·
O=C(CCc1ccccc1)OCC(=O)c1cccc([N+](=O)[O-])c1	–	–	–	66	–	64
C#CCOCCOCCOCCNc1nc(N2CCN(C(=O)CCCCCCCCCCNC(=O)Cn3cc(CCCCCN)nn3)CC2)nc(N2CCN(C(=O)CCCCCCCCCCNC(=O)[C@H]([C@@H](C)CC)n3cc(CCCCN=C(N)N)nn3)CC2)n1	–	–	–	–	–	·
Oc1ccccc1/C=N/Nc1nn[nH]n1	–	–	–	–	–	·
COc1ccc(Nc2ccc([N+](=O)[O-])c3nonc23)c(OC)c1	44	60	–	44	–	78
COc1cc(OC)cc(C(=O)N[C@H](C(=O)OCC(=O)c2c[nH]c3ccccc23)C(C)C)c1	–	–	–	–	–	·
OC(c1ccc(Cl)c(F)c1)c1ncc(-c2cccc(C(F)(F)F)c2)[nH]1 (stereo not given)	–	·	–	·	·	·
CCOc1cc(/C=C2\CN(CC)C/C(=C\c3ccc(O)c(OCC)c3)C2=O)ccc1O	–	–	–	48	–	101
CCN(CC)CCN1CCN(c2cncc(-c3ccc4ccccc4c3)n2)CC1	–	·	–	·	·	·
Brc1ccc(NCc2cccc3ccccc23)nc1	–	–	–	–	–	·
COc1ccc(NC(=O)C2(C)CCN2Cc2ccccc2Cl)cc1OC (stereo not given)	–	·	–	·	·	·
CCCCNC(=O)C(NC(=O)c1cnccn1)C(=O)c1ccccc1 (stereo not given)	·	·	–	·	·	·
CN1C(=O)OC(C)(CCc2ccccc2)C1(C)O (stereo not given)	–	–	–	–	–	·
O=C1NC[C@H](CCCCN2C[C@H](Cc3ccccc3)N(CCC3CCCCC3)C(=O)C2=O)N(CCc2ccccc2)C1=O	–	·	–	·	·	·
CSC(=NCc1ccco1)NC#N	–	–	–	44	–	–
C=CCn1c(=O)/c(=C2/Sc3cc(OC)ccc3N2C)s/c1=C1\C(=O)N(CC)C(=S)N1C	·	·	·	50	–	76
O=C(C(O)c1ccccc1)N1CCN(S(=O)(=O)c2ccc(F)c(F)c2)CC1 (stereo not given)	·	·	–	·	·	·
CN(C)c1ccc(/C=C2\N=C(c3ccc(Cl)c([N+](=O)[O-])c3)NC2=O)cc1	45	63	–	52	–	104
CC1(C)Cc2c(c(N3CCOCC3)nc3sc4c(NN)ncnc4c23)CS1	–	56	–	60	–	89
Cc1ccc(NC(=O)CCNS(=O)(=O)c2ccc3c(c2)CCC(=O)N3)c(Br)c1	–	–	–	41.0	–	–
O=C1CCN(Cc2ccc(Br)cc2)CCN1[C@H](CO)Cc1ccccc1	–	–	–	45	–	–
CN(Cc1ccccc1)C(=O)COc1cc(Cl)ccc1Cl	–	–	–	–	–	·
Cc1cccc(N2CCN(C(C(=O)NCc3ccccc3)c3ccc(C(F)(F)F)cc3)CC2)c1C (stereo not given)	·	·	–	·	·	·
Cc1nn(CCC(=O)NNC(=S)Nc2ccccc2)c(C)c1Br	–	–	–	47	–	100
